Assay results published in ChEMBL document CHEMBL4028876, “Discovery of a Novel Piperidine-Based Inhibitor of Cholesteryl Ester Transfer Protein (CETP) That Retains Activity in Hypertriglyceridemic Plasma” (J Med Chem, 2017).
Each block holds one compound with its values, some of them ahead of it. The source made the active and inactive calls. The calls are words filed in the database; no cut-off is given here.

Tests used:
[1] = target: T1, Cholesteryl ester transfer protein (Homo sapiens, UniProt P11597); assay: Inhibition of CETP in human plasma measured every 30 mins for 120 mins by fluorescence method
T1 sequence (P11597 whole entry): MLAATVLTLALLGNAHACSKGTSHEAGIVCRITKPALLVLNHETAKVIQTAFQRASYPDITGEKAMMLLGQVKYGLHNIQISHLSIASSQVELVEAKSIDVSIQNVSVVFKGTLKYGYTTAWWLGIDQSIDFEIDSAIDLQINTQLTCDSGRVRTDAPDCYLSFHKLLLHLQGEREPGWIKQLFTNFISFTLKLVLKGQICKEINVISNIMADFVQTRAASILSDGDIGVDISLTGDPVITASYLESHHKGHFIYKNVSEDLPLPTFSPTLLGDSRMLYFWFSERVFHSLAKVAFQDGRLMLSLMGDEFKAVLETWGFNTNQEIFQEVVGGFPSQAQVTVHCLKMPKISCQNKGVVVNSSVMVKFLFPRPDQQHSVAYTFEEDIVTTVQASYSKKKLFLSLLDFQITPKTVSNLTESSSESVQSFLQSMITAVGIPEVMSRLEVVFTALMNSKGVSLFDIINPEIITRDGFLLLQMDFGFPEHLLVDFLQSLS
Procedure, shortened: (§1)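 Pooled EDTA plasma from healthy male donors (final 50%) with compound in DMSO (final 1%). The reaction is started with fluorescent donor solution. Activity is the 30–90 min slope. IC50 is fitted to duplicate wells by a logistic equation.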

[2] = 1-Octanol-phosphate buffered saline partition coefficient, log D of compound at […] by tandem mass spectrometry method; assay type: physicochemical
Syrian golden hamster [3] = assay: Increase in HDL cholesterol level in Syrian hamster plasma at 0.3 and 10 mg/kg, po dosed once daily for 2 weeks and measured 24 hrs post last dose by HPLC size exclusion chromatography method relative to control; assay type: functional, organism-based; settings: Mesocricetus auratus
Procedure, shortened: (§2)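 Chow-fed hamsters gavaged once daily in the morning for 2 weeks (0.3, 1, 3, 10 mg/kg; vehicle 10 mL/kg). Blood is drawn from the abdominal vein under isoflurane 24 h post last dose, after a 16 h fast. Lipoprotein cholesterol is measured by Superose 6 HPLC with online enzymatic detection at 580 nm, standardized to control plasma. Mean ± SEM, n=6, Dunnett test.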

Hamster [4] = assay: Increase in HDL cholesterol levels in hamster plasma by HPLC size exclusion chromatography method relative to control; assay type: functional; settings: Cricetinae; procedure, shortened: as §2
Syrian golden hamster [5] = assay: Reduction in LDL cholesterol level in Syrian hamster plasma at 0.3 and 10 mg/kg, po dosed once daily for 2 weeks and measured 24 hrs post last dose by HPLC size exclusion chromatography method relative to control; assay type: functional, organism-based; settings: Mesocricetus auratus; procedure, shortened: as §2
Syrian golden hamster [6] = assay: Reduction in LDL cholesterol level in Syrian hamster plasma at 0.3 and 10 mg/kg, po dosed once daily for 2 weeks and measured 24 hrs post last dose by HPLC size exclusion chromatography method; assay type: functional, organism-based; settings: Mesocricetus auratus; procedure, shortened: as §2
[7] = Drug uptake in Syrian hamster plasma at 10 mg/kg, po dosed once daily for 14 days measured 24 hrs post last dose by LC-MS/MS method; assay type: ADME, organism-based, Mesocricetus auratus; settings: in vivo
Procedure, shortened: (§3)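 Chow-fed hamsters dosed orally once daily for 14 days. Blood and ~100 mg adipose, adrenal and liver samples are taken 24 h after the final dose. Tissues are flash-frozen and stored at −80 °C. Total drug concentrations are measured by LC-MS/MS. Mean ± SEM, seven animals per group.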

[8] = Drug uptake in Syrian hamster adipose tissue at 10 mg/kg, po dosed once daily for 14 days measured 24 hrs post last dose by LC-MS/MS method; assay type: ADME, organism-based, Mesocricetus auratus; settings: in vivo; procedure, shortened: as §3
[9] = Drug uptake in Syrian hamster adrenal tissue at 10 mg/kg, po dosed once daily for 14 days measured 24 hrs post last dose by LC-MS/MS method; assay type: ADME, organism-based, Mesocricetus auratus, Adrenal gland; settings: in vivo; procedure, shortened: as §3
[10] = target: T2, Cholesteryl ester transfer protein (Homo sapiens) (UniProt P11597); assay: Inhibition of CETP activity in human serum at upto 1200 mg/dl serum triglyceride concentration by LC-MS/MS method; settings: in the assay text read “fluorescence method” for “LC-MS/MS method”
T2 sequence (whole entry): T1 sequence (P11597 whole entry)
Procedure, shortened: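 Three human serum pools of differing triglyceride level. IC50 values are the mean of two replicates per pool.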

Hamster [11] = assay: Ex vivo inhibition of CETP activity in hamster hypertriglyceridemia model treated with 100 mg/kg, iv Triton WR-1339 dosed 5 hrs post compound dose measured every 15 mins for 120 mins by fluorescence method; assay type: functional, organism-based; settings: Cricetinae
Procedure, shortened: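 Chow-fed hamsters given a single gavage dose of compound or vehicle. Triton WR-1339 (100 mg/kg) or saline is given iv 5 h later, and plasma is taken 3 h after that. Plasma (final 80%) is mixed with fluorescent donor in 50 mM Tris-HCl pH 7.4, 150 mM NaCl, 2 mM EDTA. Ex/em 485/535 nm, read every 15 min for 120 min at 37 °C. Activity is the 30–90 min slope. Five animals per group.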

Serum [12] = assay: Drug uptake in HDL fraction of human serum from human donors with normal triglyceride levels (<150 mg/dL) by LC-MS/MS method; assay type: ADME, cell-free
Procedure, shortened: (§4)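 Pooled unfasted human serum (mean TG 122, 347 or 958 mg/dL) spiked with inhibitor to 500 ng/mL, 37 °C, 1 h. NaBr density-gradient ultracentrifugation, 18.5 h at 15 °C. Acetonitrile precipitation, glyburide internal standard, LC-MS/MS in duplicate. Result given as % of total across pools.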

Serum [13] = assay: Drug uptake in LDL fraction of human serum from human donors with normal triglyceride levels (<150 mg/dL) by LC-MS/MS method; assay type: ADME, cell-free; procedure, shortened: as §4
Serum [14] = assay: Drug uptake in lipoprotein deficient serum fraction of human serum from human donors with normal triglyceride levels (<150 mg/dL) by LC-MS/MS method; assay type: ADME, cell-free; procedure, shortened: as §4
Serum [15] = assay: Drug uptake in triglyceride rich lipoprotein fraction of human serum from human donors with normal triglyceride levels (<150 mg/dL) by LC-MS/MS method; assay type: ADME, cell-free; procedure, shortened: as §4
NCI-H295R = assay: Toxicty in human NCI-H295R cells assessed as increase in aldosterone levels at 0.1 to 10000 nM after 24 hrs by scintillation proximity assay; assay type: toxicity, cell-based; settings: 10 µM
Syrian golden hamster [16] = assay: Inhibition of CETP in Syrian hamster blood at 3 and 10 mg/kg, po dosed once daily for 2 weeks and measured 24 hrs post last dose; assay type: functional, organism-based; settings: Mesocricetus auratus
Serum [17] = assay: Drug uptake in triglyceride rich lipoprotein fraction of human serum from human donors with triglyceride levels ( 300-500 and >750 mg/dL) by LC-MS/MS method; assay type: ADME, cell-free; procedure, shortened: as §4
[18] = target: T2, Cholesteryl ester transfer protein (Homo sapiens); assay: Inhibition of CETP in human plasma at 100 uM measured every 30 mins for 120 mins by fluorescence method
Procedure, shortened: as §1, with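 “solution. Ex/em 485/535 nm, read every 30 min for 120 min at 37 °C.” for “solution.”, “slope. Torcetrapib (1 or 10 µM) and DMSO define 100% and 0% inhibition.” for “slope.”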

[19] = Half life in Sprague-Dawley rat at 1 mg/kg, iv or 3 mg/kg, po by LC-ESI-MS/MS analysis; assay type: ADME, organism-based; settings: in vivo
Procedure, shortened: (§5)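 Conscious 7-week-old male Sprague-Dawley rats on standard diet with free water. Dosing is 1 mg/kg iv bolus in N-methylpyrrolidin-2-one/PEG 200, or 3 mg/kg oral suspension in 0.5% aqueous methylcellulose. Blood is sampled at various time points after administration.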

[20] = Clearance in Sprague-Dawley rat plasma at 1 mg/kg, iv or 3 mg/kg, po by LC-ESI-MS/MS analysis; assay type: ADME, organism-based; procedure, shortened: as §5
[21] = Volume of distribution in Sprague-Dawley rat at 1 mg/kg, iv or 3 mg/kg, po by LC-ESI-MS/MS analysis; assay type: ADME, organism-based; settings: in vivo; procedure, shortened: as §5
[22] = AUC (infinity) in Sprague-Dawley rat at 1 mg/kg, iv or 3 mg/kg, po by LC-ESI-MS/MS analysis; assay type: ADME, organism-based; settings: in vivo; procedure, shortened: as §5
[23] = Oral bioavailability in Sprague-Dawley rat at 3 mg/kg by LC-ESI-MS/MS analysis; assay type: ADME, organism-based; settings: in vivo; procedure, shortened: as §5
Cytochrome P450 3A4 [24] = target: T3, Cytochrome P450 3A4 (Homo sapiens, UniProt P08684); assay: Inhibition of CYP3A4 (unknown origin) in the presence of midozolam; assay type: ADME
T3 sequence (P08684 whole entry): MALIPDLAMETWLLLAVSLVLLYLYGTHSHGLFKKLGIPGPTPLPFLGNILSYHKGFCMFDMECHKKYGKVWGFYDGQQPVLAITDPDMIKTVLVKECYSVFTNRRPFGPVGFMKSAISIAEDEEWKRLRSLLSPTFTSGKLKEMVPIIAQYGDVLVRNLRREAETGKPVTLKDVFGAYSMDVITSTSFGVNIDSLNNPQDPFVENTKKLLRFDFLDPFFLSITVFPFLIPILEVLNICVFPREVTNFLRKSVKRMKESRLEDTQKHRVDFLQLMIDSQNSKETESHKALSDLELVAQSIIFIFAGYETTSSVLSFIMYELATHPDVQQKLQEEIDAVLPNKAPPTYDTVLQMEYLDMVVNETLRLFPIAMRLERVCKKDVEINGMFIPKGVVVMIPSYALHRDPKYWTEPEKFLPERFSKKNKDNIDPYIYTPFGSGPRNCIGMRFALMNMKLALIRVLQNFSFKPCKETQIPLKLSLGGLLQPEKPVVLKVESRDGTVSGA

Cytochrome P450 3A4 [25] = target: T3, Cytochrome P450 3A4; assay: Inhibition of CYP3A4 (unknown origin) in the presence of testosterone; assay type: ADME
Cytochrome P450 2D6 = Cytochrome P450 2D6 (Homo sapiens, UniProt P10635); assay: Inhibition of CYP2D6 (unknown origin); assay type: ADME
Cytochrome P450 2D6, sequence (P10635 whole entry): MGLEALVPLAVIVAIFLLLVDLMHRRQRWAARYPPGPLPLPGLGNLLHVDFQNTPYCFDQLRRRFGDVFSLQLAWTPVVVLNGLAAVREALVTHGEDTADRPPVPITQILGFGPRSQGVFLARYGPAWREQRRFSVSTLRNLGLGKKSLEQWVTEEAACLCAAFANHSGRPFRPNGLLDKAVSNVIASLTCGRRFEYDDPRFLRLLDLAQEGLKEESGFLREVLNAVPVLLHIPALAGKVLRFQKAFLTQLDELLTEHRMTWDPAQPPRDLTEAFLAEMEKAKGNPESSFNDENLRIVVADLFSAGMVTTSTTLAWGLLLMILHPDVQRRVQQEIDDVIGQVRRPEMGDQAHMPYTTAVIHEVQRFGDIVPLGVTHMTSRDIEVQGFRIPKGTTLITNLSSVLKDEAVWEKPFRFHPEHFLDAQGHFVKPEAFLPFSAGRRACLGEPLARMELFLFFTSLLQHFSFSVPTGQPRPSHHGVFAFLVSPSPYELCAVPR

Cytochrome P450 2C9 = Cytochrome P450 2C9 (Homo sapiens, UniProt P11712); assay: Inhibition of CYP2C9 (unknown origin); assay type: ADME
Cytochrome P450 2C9, sequence (P11712 whole entry): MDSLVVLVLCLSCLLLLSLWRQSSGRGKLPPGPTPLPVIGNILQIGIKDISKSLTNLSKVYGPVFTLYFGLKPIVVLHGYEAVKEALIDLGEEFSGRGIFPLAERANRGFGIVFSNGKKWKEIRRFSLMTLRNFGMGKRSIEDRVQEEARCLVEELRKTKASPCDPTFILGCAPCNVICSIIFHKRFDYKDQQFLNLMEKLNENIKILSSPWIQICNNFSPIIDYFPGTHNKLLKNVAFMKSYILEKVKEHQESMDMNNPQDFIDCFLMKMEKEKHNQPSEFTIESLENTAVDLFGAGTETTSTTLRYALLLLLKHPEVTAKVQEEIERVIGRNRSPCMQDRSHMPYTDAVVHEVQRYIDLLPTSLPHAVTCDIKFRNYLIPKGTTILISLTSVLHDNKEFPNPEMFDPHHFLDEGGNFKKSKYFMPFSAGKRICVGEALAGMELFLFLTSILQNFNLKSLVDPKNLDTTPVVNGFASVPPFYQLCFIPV

Rattus norvegicus [26] = assay: Toxicity in cannulated Sprague-Dawley rat assessed as increase in mean arterial pressure at 5 mg/kg, iv by blood pressure transducer based method; assay type: organism-based; settings: in vivo
Rattus norvegicus [27] = assay: Toxicity in cannulated Sprague-Dawley rat assessed as increase in plasma aldosterone levels at 5 mg/kg, iv by radioimmunoassay; assay type: organism-based; settings: in vivo

IC50 [1]: 0.071 µM
Structure (SMILES): CC[C@@H]1C[C@H](N(Cc2cc(C(F)(F)F)cc(C(F)(F)F)c2)c2ncc(OC)cn2)C[C@H](Cc2ccccc2)N1C(=O)OC(C)(C)C (racemic)

logD [2]: > 5.9
Drug uptake [7]: Not Active
Drug uptake [8]: Active
Drug uptake [9]: Active
inhibition [10]: inactive
Drug uptake (Serum [12]): Active
Drug uptake (Serum [13]): Active
Drug uptake (Serum [14]): Active
Drug uptake (Serum [15]): Active
Drug uptake (Serum [17]): Active
Structure (SMILES): COc1cc(F)c(C(C)C)cc1-c1ccc(C(F)(F)F)cc1CN1C(=O)O[C@H](c2cc(C(F)(F)F)cc(C(F)(F)F)c2)[C@@H]1C [ANACETRAPIB]
Activity (Syrian golden hamster [3]): Dose-dependent effect
Activity (Hamster [4]): Dose-dependent effect
Activity (Syrian golden hamster [5]): Active
Activity (Syrian golden hamster [6]): Dose-dependent effect
inhibition (Hamster [11]): inactive
Activity (NCI-H295R): Non-Toxic
inhibition (Syrian golden hamster [16]): Active

inhibition [18]: 70%
Structure (SMILES): CC[C@@H]1C[C@H](N(Cc2cc(C(F)(F)F)cc(C(F)(F)F)c2)C(=O)OC)CCN1C(=O)OC(C)(C)C (racemic)

IC50 [1]: 0.2 µM
Structure (SMILES): CC[C@@H]1C[C@H](N(Cc2cc(C(F)(F)F)cc(C(F)(F)F)c2)c2ncc(Br)cn2)C[C@H](Cc2ccccc2)N1C(=O)OC(C)C (racemic)

IC50 [1]: 0.51 µM
Structure (SMILES): CCCC(=O)N1[C@H](CC)C[C@H](N(Cc2cc(C(F)(F)F)cc(C(F)(F)F)c2)c2ncc(Br)cn2)C[C@@H]1Cc1ccccc1 (racemic)

IC50 [1]: 0.077 µM
Structure (SMILES): CC[C@@H]1C[C@H](N(Cc2cc(C(F)(F)F)cc(C(F)(F)F)c2)c2ncc(Br)cn2)C[C@H](Cc2ccccc2)N1C(=O)OC(C)(C)C

IC50 [1]: 4.8 µM
Structure (SMILES): CCNC(=O)N1[C@H](CC)C[C@H](N(Cc2cc(C(F)(F)F)cc(C(F)(F)F)c2)c2ncc(Br)cn2)C[C@@H]1Cc1ccccc1 (racemic)

IC50 [1]: 0.15 µM
half-life [19]: 5.6 h
clearance [20]: 0.09 L/h/kg
Vd [21]: 0.67 L/kg
AUC(0-inf) [22]: 28.5 µM·h
bioavailability [23]: 58%
IC50 (Cytochrome P450 3A4 [24]): 25 µM
IC50 (Cytochrome P450 3A4 [25]): > 50 µM
IC50 (Cytochrome P450 2D6): > 50 µM
IC50 (Cytochrome P450 2C9): > 50 µM
Structure (SMILES): CC[C@@H]1C[C@H](N(Cc2cc(C(F)(F)F)cc(C(F)(F)F)c2)c2ncc(N3CCOCC3)cn2)C[C@H](CC)N1C(=O)O[C@H]1CC[C@H](C(=O)O)CC1

logD [2]: > 4
Structure (SMILES): CCOC(=O)N1c2ccc(C(F)(F)F)cc2[C@@H](N(Cc2cc(C(F)(F)F)cc(C(F)(F)F)c2)C(=O)OC)C[C@H]1CC [TORCETRAPIB]
Activity (NCI-H295R): Toxic
Activity (Rattus norvegicus [26]): Toxic
Activity (Rattus norvegicus [27]): Toxic
